What was measured:
L1210 [1] = experiment: Antitumor activity was determined against the ip implanted L1210 leukemia in mice by percent increase in life span at 80 mg/kg (treatment of 1-5qd schedule) dosage; assay type: functional, Mus musculus; conditions: route intraperitoneal
Summary of the method: (§1)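 DBA/2J mice in groups of 6 (wt 23-28 g) were inoculated ip with 1×10^6 L1210 cells on day 0. Dosing was ip from 24 h, in 0.9% NaCl with 0.5% Tween-80 (conjugates sonicated), across a range of doses. Mice were observed daily until death or 45 days. Median T/C was computed from survivors per NCI protocols, and ILS = (T/C − 1)×100.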

AMML = experiment: Compound was tested for the inhibition of AMML (acute myelomonocytic leukemia); assay type: functional, cell-based; conditions: Homo sapiens
Summary of the method: (§2)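 Human leukemia and solid tumor cells in culture were exposed to compound for 48 h. Viability was scored by trypan blue dye exclusion. IC50 (50% inhibition) was estimated from response curves of three separate experiments.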

L1210 [2] = experiment: Antitumor activity against the ip implanted L1210 leukemia in mice expressed as optimal dose (1 qd treatment schedule) required to produce greatest increase in life span was determined; assay type: functional, Mus musculus
Summary of the method: (§3)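 DBA/2J mice, groups of 6 (23-28 g), were inoculated ip with 1 × 10^6 L1210 cells on day 0. Dosing was ip from 24 h, in 0.9% NaCl with 0.5% Tween-80 (sonicated solution or suspension). Mice were observed daily until death or day 45. Median survival T/C followed NCI protocols, and ILS = (T/C − 1) × 100. Active range means doses giving ILS ≥25%; optimal dose means greatest ILS.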

L1210 [3] = experiment: Antitumor activity was determined against the ip implanted L1210 leukemia in mice by percent median survival rate (treated/control) at 300 mg/kg (treatment of 1qd schedule) dosage; 9.5/8.0; assay type: functional, Mus musculus; conditions: route intraperitoneal
Summary of the method: (§4)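 DBA/2J mice, 23-28 g, in groups of 6, were inoculated ip with 1×10^6 L1210 cells on day 0. Dosing was ip starting 24 h later on the stated daily schedules. Conjugates were given as sonicated solutions and reference prodrugs as suspensions in 0.9% NaCl with 0.5% Tween-80. Mice were observed daily until death or 45 days. Median survival T/C was calculated from survivors per NCI protocols.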

L1210 [4] = experiment: Antitumor activity against ip implanted L1210 leukemia in mice expressed as active dose range (1-5qd treatment schedule) required to produce increase in life span by >25% was determined; Range is 10-120
L1210 [5] = experiment: Antitumor activity was determined against the ip implanted L1210 leukemia in mice by range in survival days at 80 mg/kg (treatment of 1-5qd schedule) dosage; Range is 17-18; assay type: functional, Mus musculus; conditions: route intraperitoneal; summary of the method: as §4
P388 [6] = experiment: Antitumor activity was determined against the ip implanted P388 leukemia in mice by percent median survival rate (treated/control) at 300 mg/kg (1 qd treatment schedule) dosage; 12.5/11.0; assay type: functional, Mus musculus; conditions: route intraperitoneal
L1210 [7] = experiment: Antitumor activity was determined against the ip implanted L1210 leukemia in mice by percent increase in life span at 300 mg/kg (treatment of 1qd schedule) dosage; assay type: functional, Mus musculus; conditions: route intraperitoneal; summary of the method: as §1
P388 [8] = experiment: Antitumor activity was determined against the ip implanted P388 leukemia in mice by percent increase in life span at 60 mg/kg (1-5qd treatment schedule) dosage; assay type: functional, Mus musculus; conditions: route intraperitoneal
Summary of the method: (§5)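 DBA/2J mice, 23-33 g, in groups of 6, were inoculated ip with 1×10^6 P388 cells on day 0. Dosing was ip from 24 h on the stated schedules, in 0.9% NaCl with 0.5% Tween-80 (sonicated solution or suspension). Survival was followed daily until death or 45 days. Median T/C was calculated from survivors per NCI protocols, with ILS = (T/C − 1) × 100.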

P388 [9] = experiment: Antitumor activity against ip implanted P388 leukemia in mice expressed as active dose range (1-5qd treatment schedule) required to produce increase in life span by >25% was determined; Range is 60-80; assay type: functional, Mus musculus
Summary of the method: (§6)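 P388 leukemia: 1 × 10^6 cells were given ip on day 0 to DBA/2J mice, groups of 6 (23-33 g). Treatment was ip from 24 h after inoculation, vehicle 0.9% NaCl with 0.5% Tween-80. Mice were observed daily until death or 45 days. Median survival T/C was calculated from survivors per NCI protocols, and ILS = (T/C − 1) × 100. Active range means doses giving ILS ≥25%; optimal dose means greatest ILS.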

HL-60 = experiment: Compound was tested for the inhibition of human HL60 Leukemia; assay type: functional, cell-based; summary of the method: as §2
[10] = system: Small cell lung cancer cell line; experiment: Compound was tested for the inhibition of small cell lung cancer; assay type: functional, cell-based; conditions: Homo sapiens; summary of the method: as §2
L1210 [11] = experiment: Antitumor activity was determined against the ip implanted L1210 leukemia in mice by 45-day survivors in mice at 80 mg/kg (treatment of 1-5qd schedule) dosage; assay type: functional, Mus musculus; conditions: route intraperitoneal; summary of the method: as §1
Glioblastoma cell line = experiment: Compound was tested for the inhibition of glioblastoma; assay type: functional, cell-based; conditions: Homo sapiens; summary of the method: as §2
L1210 [12] = experiment: Antitumor activity against the ip implanted L1210 leukemia in mice expressed as optimal dose (1-5qd treatment schedule) required to produce greatest increase in life span was determined; assay type: functional, Mus musculus; summary of the method: as §3
P388 [13] = experiment: Antitumor activity was determined against the ip implanted P388 leukemia in mice by change in […] at 60 mg/kg (1-5qd treatment schedule) dosage; assay type: functional, Mus musculus; conditions: route intraperitoneal
Summary of the method: (§7)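 P388 leukemia, 1×10^6 cells implanted ip on day 0 into DBA/2J mice, groups of 6 (wt 23-33 g). Dosing ip started 24 h post-inoculation, vehicle 0.9% NaCl containing 0.5% Tween-80. Animals were observed daily until death or 45 days. Outputs were weight change, median survival T/C from survivors per NCI protocols, and %ILS = (T/C − 1) × 100.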

P388 [14] = experiment: Antitumor activity was determined against the ip implanted P388 leukemia in mice by range in survival days at 60 mg/kg (1-5qd treatment schedule) dosage; Range is 18-21; assay type: functional, Mus musculus; conditions: route intraperitoneal
P388 [15] = experiment: Antitumor activity against the ip implanted P388 leukemia in mice expressed as optimal dose (1 qd treatment schedule) required to produce greatest increase in life span was determined; assay type: functional, Mus musculus; summary of the method: as §6
P388 [16] = experiment: Antitumor activity was determined against the ip implanted P388 leukemia in mice by percent increase in life span at 300 mg/kg (1 qd treatment schedule) dosage; assay type: functional, Mus musculus; conditions: route intraperitoneal; summary of the method: as §5
CML/BC = experiment: Compound was tested for the inhibition of CML/BC(chronic myeloid leukemia, blast crisis); assay type: functional, cell-based; conditions: Homo sapiens; summary of the method: as §2
L1210 [17] = experiment: Antitumor activity was determined against the ip implanted L1210 leukemia in mice by change in […] at 80 mg/kg (treatment of 1-5qd schedule) dosage; assay type: functional, Mus musculus; conditions: route intraperitoneal
Summary of the method: (§8)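 DBA/2J mice, 6 per group (wt 23-28 g), inoculated ip with 1×10^6 L1210 cells on day 0. Treatment was given ip in 0.9% NaCl with 0.5% Tween-80, starting 24 h later. Weight change was taken on day 8. Mice were observed daily until death or 45 days. Median survival T/C and %ILS = (T/C − 1) × 100 came from survivors per NCI protocols, and 45-day survivors were counted.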

L1210 [18] = experiment: Antitumor activity was determined against the ip implanted L1210 leukemia in mice by 45-day survivors in mice at 300 mg/kg (treatment of 1qd schedule) dosage; assay type: functional, Mus musculus; conditions: route intraperitoneal; summary of the method: as §1
P388 [19] = experiment: Antitumor activity was determined against the ip implanted P388 leukemia in mice by change in […] at 300 mg/kg (1 qd treatment schedule) dosage; assay type: functional, Mus musculus; conditions: route intraperitoneal; summary of the method: as §7
P388 [20] = experiment: Antitumor activity was determined against the ip implanted P388 leukemia in mice by 45-day survivors in mice at 60 mg/kg (1-5qd treatment schedule) dosage; assay type: functional, Mus musculus; conditions: route intraperitoneal; summary of the method: as §5
NSCLC = experiment: Compound was tested for the inhibition of non- small cell lung cancer; assay type: functional, cell-based; conditions: Homo sapiens; summary of the method: as §2
P388 [21] = experiment: Antitumor activity was determined against the ip implanted P388 leukemia in mice by percent median survival rate (treated/control) at 60 mg/kg (1-5qd treatment schedule) dosage; 21.0/12.0; assay type: functional, Mus musculus; conditions: route intraperitoneal
P388 [22] = experiment: Antitumor activity was determined against the ip implanted P388 leukemia in mice by range in survival days at 300 mg/kg (1 qd treatment schedule) dosage; Range is 3-18; assay type: functional, Mus musculus; conditions: route intraperitoneal
P388 [23] = experiment: Antitumor activity against the ip implanted P388 leukemia in mice expressed as optimal dose (1-5qd treatment schedule) required to produce greatest increase in life span was determined; assay type: functional, Mus musculus; set-up: unit: mg/kg; summary of the method: as §6
L1210 [24] = experiment: Antitumor activity was determined against the ip implanted L1210 leukemia in mice by range in survival days at 300 mg/kg (treatment of 1qd schedule) dosage; Range is 9-10; assay type: functional, Mus musculus; conditions: route intraperitoneal; summary of the method: as §4
L1210 [25] = experiment: Antitumor activity was determined against the ip implanted L1210 leukemia in mice by change in […] at 300 mg/kg (treatment of 1qd schedule) dosage; assay type: functional, Mus musculus; conditions: route intraperitoneal; summary of the method: as §8
L1210 [26] = experiment: Antitumor activity was determined against the ip implanted L1210 leukemia in mice by percent median survival rate (treated/control) at 80 mg/kg (treatment of 1-5qd schedule) dosage; 18.0/7.0; assay type: functional, Mus musculus; conditions: route intraperitoneal; summary of the method: as §4
P388 [27] = experiment: Antitumor activity was determined against the ip implanted P388 leukemia in mice by 45-day survivors in mice at 300 mg/kg (1 qd treatment schedule) dosage; assay type: functional, Mus musculus; conditions: route intraperitoneal; summary of the method: as §5

For CCCCCCCCCCCCCCCCCCOCC(COP(=O)(O)OP(=O)(O)OC[C@H]1O[C@@H](n2ccc(N)nc2=O)[C@@H](O)[C@@H]1O)OC (mixture of isomers), the ILS (L1210 [1]) was 157, the IC50 (AMML) was 2.3 µM and the Optimal dose (L1210 [2]) was 300 mg/kg/day. It also gave a median survival time (L1210 [3]) of 9.5 days, an Active dose range (L1210 [4]) of 10 mg/kg/day and a Range (L1210 [5]) of 17. It also gave a T/C (P388 [6]) of 12.5%, an ILS (L1210 [7]) of 12 and an ILS (P388 [8]) of 75. The Active dose range (P388 [9]) was 60 mg/kg/day, the IC50 (HL-60) was 13 µM and the IC50 [10] was > 100 µM. The Survivors (L1210 [11]) was 0, the IC50 (Glioblastoma cell line) was 47 µM and the Optimal dose (L1210 [12]) was 80 mg. It also gave a Weight change (P388 [13]) of 0.04 g mouse-1, a Range (P388 [14]) of 18 and an Optimal dose (P388 [15]) of 300 mg. The ILS (P388 [16]) was 14, the IC50 (CML/BC) was 1.2 µM and the Weight change (L1210 [17]) was -1.53 g mouse-1. For the same compound, the Survivors (L1210 [18]) was 0, the Weight change (P388 [19]) was 0.38 g mouse-1 and the Survivors (P388 [20]) was 0. For the same compound, the IC50 (NSCLC) was 38 µM, the T/C (P388 [21]) was 21% and the Range (P388 [22]) was 3. It also gave an Optimal dose (P388 [23]) of 60 mg, a Range (L1210 [24]) of 9 and a Weight change (L1210 [25]) of 2.58 g mouse-1. It also gave a T/C (L1210 [26]) of 18% and a Survivors (P388 [27]) of 0.

Reference: ChEMBL document CHEMBL1123247, “Nucleoside conjugates. 7. Synthesis and antitumor activity of 1-beta-D-arabinofuranosylcytosine conjugates of ether lipids” (J Med Chem, 1986)
